The results in this text go back to ChEMBL document CHEMBL4513216, “Probing the Open Global Health Chemical Diversity Library for Multistage-Active Starting Points for Next-Generation Antimalarials” (ACS Infect Dis, 2020).

The nature of the data set: Toxicity liver stage against HepG2, at 10uM. It is filed as cell-based. Also noted: test concentration 10 uM, cell line HepG2-A16-CD81EGFP. Conditions: human, HepG2-A16-CD81EGFP cells; read-out: INHIBITION
A digest of the protocol:
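Uninfected HepG2-A16-CD81EGFP cells, 3 × 10^3 per well, 1536-well, plated on prespotted compound at 10 μM final, parasite-free screening media added to match infected plates; puromycin 10 μM positive, DMSO 0.5% negative; run in parallel with 48 h PbLuc assay at 37 °C, 5% CO2; viability by CellTiter-Glo luminescence, normalized to controls.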
As for `Cc1ccc2c(c1)Oc1ncccc1C(=O)N2`, the cytotoxicity at 10 µM was 5.15%.
In the case of `CN1C[C@@H](NC(=O)c2ccccc2)C[C@H]1c1nc(-c2cnccn2)no1`, the cytotoxicity at 10 µM came to 9.68%.
The value for `COc1ccc(OC)c(S(=O)(=O)NCC2(OC)CCSC2)c1` (configuration not stated) was -12.8%.
The value for `NC1CCN(c2nccn3c(=O)[nH]nc23)CC1` was 3.65%; that for `O=C(CCn1cc(Cl)cn1)Nc1ncccn1` was -5.32%.
As for `Cc1c2ncn(CC(=O)NC(C)C)c(=O)c2nn1C`, the figure is -5.26%; as for `O=C(NCc1ccco1)c1[nH]nc2c1CS(=O)(=O)CC2`, 14.8%; as for `CC(Nc1ncnc2c1NC(=O)CN2)c1ccc2c(c1)OCO2` (configuration not stated), 8.19%.
As for `Cc1cc(C)nc(NC(=O)C(C)Oc2ccc3c(c2)OCO3)n1` (configuration not stated), the cytotoxicity at 10 µM was -9.9%.
In the case of `Cc1cc(=O)n(CC(=O)NCCC(C)C)c(-c2cccc(Cl)c2)n1`, the cytotoxicity at 10 µM was -2.32%.
As for `CC(=O)N1CCC(C(=O)N2CCC2c2nc(-c3ccc(C)s3)no2)CC1` (configuration not stated), the figure is 3.15%; as for `O=C(c1cncs1)N1CCC(c2cnccn2)CC1`, -23.2%.
As for `O=C(O)c1ccccc1-c1ccc(CN2CCCC(O)C2)cc1` (configuration not stated), the cytotoxicity at 10 µM is -9.16%.
The value for `CC(C)C(=O)N1CCCC(c2ncncc2-c2ccncc2)C1` (configuration not stated) was -6.62%; that for `CN1CCC(O)(CNCc2ccc(F)c(C(F)(F)F)c2)CC1` was 3.08%; that for `COc1ccccc1C(N)CC(C)C` (configuration not stated) was 6%.
Turning to `CN(C)CCCNC(=O)c1ccnc(OCc2ccccc2)c1`, the cytotoxicity at 10 µM was -11.5%.
As for `CCOCC(O)CN1CCN(C(=O)c2ccncc2)CC1` (configuration not stated), the figure is 10%; as for `Cc1ccc(C(=O)NCC2(O)CCOCC2)cc1F`, 6.79%; as for `Cc1cc(C(=O)Nc2ccnc(OC3CCOC3)c2)c(C)o1` (configuration not stated), 6.66%.
As for `CCCn1nc(C(=O)N(C)Cc2cnn(C)c2)ccc1=O`, the figure is -143%; as for `Cc1ncsc1CNc1cccc(OCCN2CCCC2)c1`, -3.35%.
As to `O=C(NCCSCc1ccc(Br)s1)C1CCCN(c2cnccn2)C1` (configuration not stated), the cytotoxicity at 10 µM worked out at 5.34%.
In the case of `CC(C)(O)CSCCNC(=O)c1cc(F)ccc1F`, the cytotoxicity at 10 µM was -4.11%.
`Cc1ncsc1CNC(=O)N1CCN(Cc2ccccc2)C[C@H]1C`: the cytotoxicity at 10 µM was -125%.
As for `Cc1cc(OCc2cccc(F)c2)ccc1NC(=O)C(C)NC(N)=O` (configuration not stated), the figure is -1.47%.
The value for `CC(C)n1cnnc1C1CCCN(S(=O)(=O)CCCC#N)C1` (configuration not stated) was -3.46%.
As for `CC(C)(CCS(C)(=O)=O)CNc1ccc2ccc(F)cc2n1`, the cytotoxicity at 10 µM was -6.01%.
Regarding `Cc1csc(NC(=O)CN(C)CC2CCCN2c2cccnn2)n1` (configuration not stated), the cytotoxicity at 10 µM was -5.82%.
Take `CC(c1ccc(Cl)cc1)N1CCN(CCS(C)(=O)=O)CC1` (configuration not stated): the cytotoxicity at 10 µM was -20.3%.
On to `CCc1cnc(CN(C(C)=O)C2CCN(CCS(C)(=O)=O)C2)o1` (configuration not stated), for which the cytotoxicity at 10 µM was -17.8%.
As to `Cc1nc(C)n(CC2CCCCN2CC(=O)Nc2cccnc2)n1` (configuration not stated), the cytotoxicity at 10 µM is -12.4%.
The value for `COCC(=O)N1CCc2nc(NC(C)C)nc(NC(C)C)c2CC1` was -104%; that for `Cc1ccc(CNC(=O)c2nc3c(n2C)CCN(c2ncccn2)C3)o1` was -119%.
As for `COCC1CN(C(=O)c2ccnnc2)Cc2c1cnn2C` (configuration not stated), the figure is -3.09%; as for `COCc1noc(-c2ccc(N3CCCCC3COC)nc2)n1` (configuration not stated), 1.69%.
As for `O=C(N[C@@H]1c2ccccc2C[C@@H]1O)C1CCN(Cc2ccco2)CC1`, the figure is -0.647%; as for `CC(C)(C)c1oc(C(N)=O)cc1CN1CCCCC1CN1CCOCC1` (configuration not stated), -11.2%.
Take `Cc1nccn1CCC1CCN(c2ncccn2)CC1`: the cytotoxicity at 10 µM is -3%.
For `Cc1csc2ncnc(N3CCCC(Cn4cc(C(C)(C)O)nn4)C3)c12` (configuration not stated), the cytotoxicity at 10 µM came out at 2.74%.
As for `Cc1cc(C)c(C(=O)N2CCC3(CCCN(CC(C)(C)C)C3)C2)[nH]1` (configuration not stated), the cytotoxicity at 10 µM is -3.73%.
Take `COCCN1CCC(CN(C)c2nc3c(s2)c(C)nn3C)C1` (configuration not stated): the cytotoxicity at 10 µM was -4.36%.
As to `CC(C)CN1CCc2[nH]cnc2C12CCN(C(=O)c1cc[nH]n1)CC2`, the cytotoxicity at 10 µM stood at 0.363%.
With `COCc1cc(N2CCN(Cc3ccncc3)CC2)n2nccc2n1`, the cytotoxicity at 10 µM was -6.32%.
Consider `O=C(O)C1(Oc2ccccc2)CCN(c2ccncc2)CC1`, for which the cytotoxicity at 10 µM is -3.99%.
On to `c1ccc(-c2cccc(-c3ccn(CCN4CCCCC4)n3)c2)nc1`, for which the cytotoxicity at 10 µM is -4.73%.
`CCC[C@H]1CN(c2nccc(NCC)n2)C[C@@H]1NS(=O)(=O)N(C)C`: the cytotoxicity at 10 µM is -144%.
As to `Cc1c(F)cccc1CN1CCn2nc(CNC(=O)N(C)C)cc2C1`, the cytotoxicity at 10 µM is -19.4%.
The value for `Cc1c(CN2CCOCC2)c(O)n(CCO)c(=O)c1C#N` was -2.78%.
As for `CCc1nc(C)cn1C(=O)Nc1ccccc1`, the figure is 2.52%; as for `CC(C)C(=O)N1CCN(Cc2cc(-c3ccncc3)nn2C)CC1`, 0.59%; as for `CC(C)Cc1cc(NC(=O)c2ccncc2)n(C)n1`, -0.502%.
In the case of `CC(C)c1nccn1C1CCCN(C(=O)c2cc(C3CC3)on2)C1` (configuration not stated), the cytotoxicity at 10 µM is -7.37%.
The value for `CC(C)c1n[nH]c(C2CN(C(=O)c3cnccn3)CCO2)n1` (configuration not stated) was 2.16%; that for `CCc1nc(C(=O)N2CCCC2)nn1-c1c(Cl)cccc1Cl` was -2.04%.
The value for `CCOc1cc(C(=O)N2CCCC(c3nc(C)c(C)s3)C2)ccn1` (configuration not stated) was -3.92%; that for `O=C(CN1CCCC1Cn1cccn1)NCCOc1cccc(F)c1` (configuration not stated) was -3.54%.
The value for `CC(C)C(=O)NCCNC(=O)CCOc1cccc(F)c1` was -2.98%.
In the case of `COC(=O)C(c1cc(F)ccc1F)N(C)C(=O)c1cnccn1` (configuration not stated), the cytotoxicity at 10 µM came out at 6.43%.
As to `CCCc1n[nH]c(C2CN(C(=O)Cn3ccccc3=O)CCO2)n1` (configuration not stated), the cytotoxicity at 10 µM is -1.33%.
As for `CCc1nc2n(n1)CC(NCc1nc(-c3cccnc3)no1)CC2` (configuration not stated), the figure is -8.66%; as for `Cc1noc([C@@H](C)NCc2cccc(Cl)c2)c1C(=O)O`, -0.802%.
In the case of `COc1ccc(C(C)(C)C)cc1CN1CCn2c(CO)nnc2C1`, the cytotoxicity at 10 µM was found to be 10.4%.
Regarding `Cc1cccc(CN2CCOC3(COCCN(CCN(C)C)C3)C2)n1` (configuration not stated), the cytotoxicity at 10 µM is -113%.
For the molecule `Cn1cc(CN2CC(C(=O)Nc3ccccc3)C3(CCOCC3)C2)cn1` (configuration not stated), the cytotoxicity at 10 µM was -1.96%.
As for `CN(Cc1ccccn1)C(=O)c1nn(C)c2c1CCN(CC1CC1)C2`, the figure is -1.68%.
As to `Cc1cc(CN2CC[C@H]3C[C@H](C(=O)Nc4cccnc4C)O[C@@H]3C2)no1`, the cytotoxicity at 10 µM is -67%.
The value for `Cn1nc(C(=O)N2CCOCC2)c2c1CN(CC1CC1)C2` was -90.1%; that for `O=C1COC2(CCN(Cc3cccnc3)CC2)CN1c1ccccc1` was -113%; that for `c1ccc(CN2CCn3c(Cn4cncn4)cnc3C2)nc1` was -70.7%.
As for `Cc1ccc2c(n1)N(CCN(C)C)CCN(C(=O)c1ccoc1)C2`, the figure is -74.4%; as for `CCSc1ncc(CN2C[C@@H]3CC[C@H]2CN(C2CCOCC2)C3)cn1`, -6.38%.
